How the values were obtained:
[1] = Metabolic stability in human liver microsomes after 30 mins; type: ADME, Microsome; conditions: read-out: Stability
Summary of the method: (§1)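 Compound incubated with human or rat liver microsomes to assess stability toward CYP450 oxidation. The read-out is percent of parent compound remaining after 30 min.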

[2] = Metabolic stability in rat liver microsomes after 30 mins; type: ADME, Microsome; conditions: read-out: Stability; summary of the method: as §1
[3] = target: T1, Gastrin/cholecystokinin type B receptor (Homo sapiens, UniProt P32239); test: Displacement of [125I]CCK-8S from CCK2 receptor
T1 sequence (P32239 whole entry): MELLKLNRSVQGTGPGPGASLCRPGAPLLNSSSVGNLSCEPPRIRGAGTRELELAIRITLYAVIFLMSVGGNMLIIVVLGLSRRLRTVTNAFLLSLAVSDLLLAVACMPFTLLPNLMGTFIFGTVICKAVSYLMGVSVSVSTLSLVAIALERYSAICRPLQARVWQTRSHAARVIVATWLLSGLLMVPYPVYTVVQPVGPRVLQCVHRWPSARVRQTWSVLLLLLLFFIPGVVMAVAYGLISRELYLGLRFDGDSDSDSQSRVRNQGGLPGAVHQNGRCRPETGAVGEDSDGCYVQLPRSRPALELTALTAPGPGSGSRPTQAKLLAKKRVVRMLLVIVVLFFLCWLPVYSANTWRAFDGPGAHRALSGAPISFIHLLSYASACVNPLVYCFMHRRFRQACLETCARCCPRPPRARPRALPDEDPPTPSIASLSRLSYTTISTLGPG
Summary of the method: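 Apparent antagonist equilibrium dissociation constant, reported as its negative logarithm, derived by the Cheng–Prusoff method from the concentration displacing 50% of 125I-CCK-8S (pIC50). Values are ±0.3 log units unless stated otherwise.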

[4] = target: T2, Cholecystokinin receptor type A (Homo sapiens, UniProt P32238); test: Binding affinity to CCK1 receptor
T2 sequence (P32238 whole entry): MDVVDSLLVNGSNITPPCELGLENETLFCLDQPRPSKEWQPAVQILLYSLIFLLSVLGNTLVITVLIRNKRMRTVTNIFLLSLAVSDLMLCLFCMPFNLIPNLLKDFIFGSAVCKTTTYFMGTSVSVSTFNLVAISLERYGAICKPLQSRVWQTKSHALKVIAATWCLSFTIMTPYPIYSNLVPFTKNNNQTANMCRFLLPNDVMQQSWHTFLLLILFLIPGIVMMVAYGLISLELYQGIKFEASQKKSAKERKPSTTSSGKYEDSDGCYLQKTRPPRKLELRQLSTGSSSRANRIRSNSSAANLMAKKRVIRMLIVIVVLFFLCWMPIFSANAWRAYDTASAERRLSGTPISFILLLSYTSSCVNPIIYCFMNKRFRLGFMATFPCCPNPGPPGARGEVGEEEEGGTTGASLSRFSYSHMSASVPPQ

Row | Structure (SMILES) | remaining at 0.5 h [1] | remaining at 0.5 h [2] | Ki [3] | Ki [4]
1 | COC(=O)c1csc(S(=O)(=O)Nc2cc(Br)ccc2C(=O)N2CCCCC2)c1OC | 0% | 0% | 5.01 µM | 
2 | Cc1c(S(=O)(=O)Nc2cc(Br)ccc2C(=O)N2CCCCC2)cnn1-c1ccccc1 | 85% | 30% | 7.94 µM | 
3 | COC(=O)c1c(C)oc(C)c1S(=O)(=O)Nc1cc(Br)ccc1C(=O)N1CCCCC1 | 0% | 11% | 0.501 µM | 
4 | Cc1nc(-c2ccc(S(=O)(=O)Nc3cc(Br)ccc3C(=O)N3CCCCC3)s2)cs1 | 5% | 47% | 3.98 µM | 
5 | O=C(NCc1ccc(S(=O)(=O)Nc2cc(Br)ccc2C(=O)N2CCCCC2)s1)c1ccccc1 | 0% | 0% | 6.31 µM | 
6 | O=C(c1ccc(Br)cc1NS(=O)(=O)c1c(F)cccc1F)N1CCCCC1 | 77% | 78% | 0.501 µM | 
7 | COC(=O)c1cc(S(=O)(=O)Nc2cc(Br)ccc2C(=O)N2CCCCC2)oc1C | 10% | 100% | 5.01 µM | 
8 | N#Cc1cccc(S(=O)(=O)Nc2cc(Br)ccc2C(=O)N2CCCCC2)c1 | 7% | 100% | 5.01 µM | 
9 | COC(=O)c1sc(C(F)(F)F)c(-c2ccccc2)c1S(=O)(=O)Nc1cc(Br)ccc1C(=O)N1CCCCC1 | 0% | 0% | 7.94 µM | 
10 | O=C(c1ccc(Br)cc1NS(=O)(=O)c1c(Cl)nc2sccn12)N1CCCCC1 | 7% | 100% | 1.58 µM | 
11 | COC(=O)c1sccc1S(=O)(=O)Nc1cc(Br)ccc1C(=O)N1CCCCC1 | 3% | 37% | 1.58 µM | 
12 | O=C(c1ccc(Br)cc1NS(=O)(=O)c1ccc2c(c1)OCCCO2)N1CCCCC1 | 41% | 9% | 2.51 µM | 
13 | CSc1nccc(-c2ccc(S(=O)(=O)Nc3cc(Br)ccc3C(=O)N3CCCCC3)s2)n1 | 63% | 39% | 3.16 µM | 
14 | Cc1nnc(-c2cccc(S(=O)(=O)Nc3cc(Br)ccc3C(=O)N3CCCCC3)c2)o1 | 0% | 66% | 7.94 µM | 

Now from value to compound:

Row | remaining at 0.5 h [1] | remaining at 0.5 h [2] | Ki [3] | Ki [4] | Structure (SMILES)
15 | 13% | 23% | 5.01 µM |  | O=C(c1ccc(Br)cc1NS(=O)(=O)c1ccc2nsnc2c1)N1CCCCC1
16 | 44% | 49% | 0.631 µM |  | O=C(c1ccc(Br)cc1NS(=O)(=O)c1ccc(C(F)(F)F)cc1Cl)N1CCCCC1
17 | 3% | 25% | 2 µM |  | Cc1ccc(S(=O)(=O)Nc2cc(Br)ccc2C(=O)N2CCCCC2)cc1[N+](=O)[O-]
18 | 0% | 29% |  |  | O=C(c1ccc(Br)cc1NS(=O)(=O)c1cccc2nsnc12)N1CCCCC1
19 | 2% | 68% | 0.794 µM |  | O=C(c1ccc(Br)cc1NS(=O)(=O)c1sc(Cl)cc1Br)N1CCCCC1
20 |  |  |  | > 10 µM | O=C(c1cc(Cl)ccc1NS(=O)(=O)c1cccc2nsnc12)N1CCCCC1
21 | 23% | 19% | 3.16 µM |  | O=C(c1ccc(Br)cc1NS(=O)(=O)c1csc2ccccc12)N1CCCCC1
22 | 89% | 87% | 5.01 µM |  | O=C(c1ccc(Br)cc1NS(=O)(=O)c1ccc(-c2cc(C(F)(F)F)on2)s1)N1CCCCC1

— ChEMBL document CHEMBL1141362, “Synthesis and solid-phase purification of anthranilic sulfonamides as CCK-2 ligands” (Bioorg Med Chem Lett, 2007)
